In series [1] the test system is HeLa. The series is described as follows: Antiproliferative activity against human HeLa cells after 48 hrs by sulforhodamine B assay. It is filed as functional, cell-based. The gist of the method: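 HeLa cells (STR-validated) grown in BME with 10% FBS and gentamycin, seeded 2500/well, left to adhere overnight, then exposed to compounds for 48 h. Cell density read by sulforhodamine B staining. IC50 is the concentration giving 50% inhibition of cell density versus vehicle, fitted by nonlinear regression. Mean of 3 or 4 experiments, each in triplicate, ±SD.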
For orientation: Sulforhodamine B stains cellular protein and so reports cell mass.

Series [2] deals with HeLa. Briefly: Induction of microtubule stabilization in human HeLa cells assessed as formation of multiple aberrant mitotic spindle at 5 times IC50 after 18 hrs by indirect immunofluorescence assay. It is filed as cell-based. An outline of the steps: (§1)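 HeLa cells treated for 18 h at 5-fold each compound's own antiproliferative IC50, with EtOH as vehicle control. Mitotic and interphase microtubules stained by indirect immunofluorescence with a β-tubulin antibody and viewed by fluorescence microscopy.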

Series [3] has as its system HeLa. Briefly: Induction of microtubule stabilization in human HeLa cells assessed as bundling of interphase microtubule at 5 times IC50 after 18 hrs by indirect immunofluorescence assay. It is filed as cell-based. The gist of the method: as §1
Series [4] is filed under the species Sus scrofa. Briefly: Induction of porcine brain tubulin polymerization at 5 uM by turbidimetric method. An outline of the steps: (§2)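 Compound or vehicle (1% EtOH) added; samples prepared on ice, then warmed to 37 °C to start polymerization. Rate and extent followed turbidimetrically at 340 nm.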
A short description of series [5]: Toxicity in ip dosed athymic nude mouse harboring tumor. It is filed as organism-based. The conditions noted are these: in vivo. An outline of the steps:
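Dose tolerance was assessed in tumor-bearing mice carrying drug-sensitive or drug-resistant xenografts, with compound given by ip injection. A cumulative maximal tolerated dose was determined.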

In series [6] the test system is NCI/ADR-RES. The series is described as follows: Antitumor activity against human NCI/ADR-RES cells xenografted in athymic nude mouse administered via ip. It is filed as functional, cell-based.
Series [7] relates to NCI/ADR-RES. The series is described as follows: Antitumor activity against human NCI/ADR-RES cells xenografted in athymic nude mouse assessed as reduction in tumor growth at 20 ug administered intratumorally on day day 0, 3, 6, 10 and 14 measured on day 0 post dose. It is filed as functional, cell-based. The gist of the method: (§3)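 NCI/ADR-RES tumor fragments implanted s.c. in the flanks of female athymic nude mice. Randomized at a mean tumor volume of 250 mm3 (range 100−465). Dosing was 20 μg in 200 μL of 10% EtOH/PBS by intratumoral injection on days 0, 3, 6, 10 and 14; vehicle and paclitaxel groups ran alongside. Caliper volume = L×W×H. Mice were euthanized at 1500 mm3. Two-way ANOVA with Tukey post hoc.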
In general terms: In xenograft studies the graft and the host belong to different species.

The test system of series [8] is NCI/ADR-RES. The series is described as follows: Antitumor activity against human NCI/ADR-RES cells xenografted in athymic nude mouse assessed as reduction in tumor growth at 20 ug administered intratumorally on day 0, 3, 6, 10 and 14 measured on day 10 post dose. It is filed as functional, cell-based. The gist of the method:
(§4)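 NCI/ADR-RES tumor fragments implanted s.c. in flanks of female athymic nude mice. At about 250 mm3 (100−465 mm3), mice were grouped (n = 7−9). Tumors were injected directly with 200 μL on days 0, 3, 6, 10 and 14: 20 μg in 10% EtOH/PBS, paclitaxel 40 μg in 1% Cremophor/EtOH in PBS, or vehicle. Volume = length × width × height by calipers.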

In series [9] the test system is Mus musculus. The series is described as follows: Toxicity in athymic nude mouse xenografted with human NCI/ADR-RES cells assessed as weight loss at 20 ug administered intratumorally on day 0, 3, 6, 10 and 14 measured on day 10. Particulars: in vivo, other. It is filed as organism-based. The gist of the method:
as §3

Series [10] relates to NCI/ADR-RES. The series is described as follows: Antitumor activity against human NCI/ADR-RES cells xenografted in athymic nude mouse assessed as reduction in tumor growth at 20 ug administered intratumorally on day 0, 3, 6, 10 and 14 measured on day 12 to 14 post dose. In kind it is functional, cell-based. The gist of the method: as §3
Series [11] has as its system NCI/ADR-RES. The series is described as follows: Antitumor activity against human NCI/ADR-RES cells xenografted in athymic nude mouse assessed as delay in tumor growth at 20 ug administered intratumorally on day 0, 3, 6, 10 and 14 measured up to 54 days starting from 5 days post last dose. In kind it is functional, cell-based. An outline of the steps: as §4
The subject of series [12] is NCI/ADR-RES. Briefly: Antitumor activity against human NCI/ADR-RES cells xenografted in athymic nude mouse assessed as tumor volume at 20 ug administered intratumorally on day 0, 3, 6, 10 and 14 measured up to 45 days starting from 5 days post last dose. It is filed as functional. An outline of the steps: as §4
Series [13] concerns NCI/ADR-RES. The series is described as follows: Antitumor activity against human NCI/ADR-RES cells xenografted in athymic nude mouse assessed as reduction in tumor growth at 20 ug administered intratumorally on day 0, 3, 6, 10 and 14 measured on day 12. It is filed as functional, cell-based. An outline of the steps:
as §3

Series [14] relates to Mus musculus. Briefly: Toxicity in athymic nude mouse xenografted with human NCI/ADR-RES cells assessed as adverse effect at 20 ug administered intratumorally on day 0, 3, 6, 10 and 14 measured on day 12. It is filed as organism-based. Particulars: in vivo, other. The gist of the method: as §3
Series [15] relates to NCI/ADR-RES. Briefly: Antitumor activity against human NCI/ADR-RES cells xenografted in athymic nude mouse assessed as time required to show half of the tumors to reach tumor volume <1500 mm3 at 20 ug administered intratumorally on day 0, 3, 6, 10 and 14 measured after 5 days. It is filed as functional. An outline of the steps:
as §3

The species entered for series [16] is Sus scrofa. The series is described as follows: Induction of porcine brain tubulin polymerization at 5 to 20 uM by turbidimetric method. The gist of the method:
as §2

Series [17] concerns NCI/ADR-RES. Briefly: Antitumor activity against human NCI/ADR-RES cells xenografted in athymic nude mouse assessed as reduction in tumor growth at 40 ug administered intratumorally on day day 0, 3, 6, 10 and 14 measured on day 0 post dose. In kind it is functional, cell-based. An outline of the steps:
as §4

Series [18] concerns NCI/ADR-RES. Briefly: Antitumor activity against human NCI/ADR-RES cells xenografted in athymic nude mouse assessed as reduction in tumor growth at 40 ug administered intratumorally on day 0, 3, 6, 10 and 14 measured on day 12 to 14 post dose. It is filed as functional, cell-based. An outline of the steps: as §4
The subject of series [19] is NCI/ADR-RES. Briefly: Antitumor activity against human NCI/ADR-RES cells xenografted in athymic nude mouse assessed as reduction in tumor growth at 40 ug administered intratumorally on day 0, 3, 6, 10 and 14 measured up to 14 days during compound dosing. In kind it is functional, cell-based. An outline of the steps: as §4

Calls of active or inactive are those of the source. The calls are words filed in the database; no cut-off is given here.

As a reminder, the IC50 is the concentration at which inhibition is half-maximal. Turning to `CC(=O)O[C@H]1[C@H]2[C@H]([C@@H]3[C@@H](OC(=O)CC(C)C)[C@@H]4[C@H]([C@H](C)[C@H]5O[C@]56OC(=O)[C@@](C)(O)[C@]46C)[C@@]3(C)[C@H]1OC(C)=O)[C@@H](O)C(=O)[C@H]1C[C@@H]3O[C@@H]3[C@H](OC(C)=O)[C@]21C`, in the series with HeLa [1], the IC50 turned out to be 2.7 nM. Further, the outcome in the series with HeLa [2], in the series on HeLa [3], in the series filed under Sus scrofa [4], with NCI/ADR-RES [7], in the series on NCI/ADR-RES [8] and with NCI/ADR-RES [10] was Active. In addition, in the series on NCI/ADR-RES [11], the outcome was Active. Also, the MTD in series [5] is less than 10 mg/kg. For the same compound, the outcome in the series with NCI/ADR-RES [6] was inactive. Moreover, the Activity entry in the series on Mus musculus [9] is recorded as “Non-Toxic”; in the series on NCI/ADR-RES [12] it was less than 1500 mm3.

The compound `CC(=O)O[C@H]1[C@H]2[C@H]([C@@H]3[C@@H](O)[C@@H]4[C@H]([C@H](C)[C@H]5O[C@]56OC(=O)[C@@](C)(O)[C@]46C)[C@@]3(C)[C@H]1OC(C)=O)[C@@H](OC(=O)CC(C)C)C(=O)[C@H]1C[C@@H]3O[C@@H]3[C@H](OC(C)=O)[C@]21C` returned an IC50 with HeLa [1] of 2.4 nM. Further, the result in the series on HeLa [2], with HeLa [3], in the series filed under Sus scrofa [4], with NCI/ADR-RES [7], with NCI/ADR-RES [13] and in the series with NCI/ADR-RES [10] was Active. Moreover, in series [5], the MTD is less than 10 mg/kg. Besides, in the series on NCI/ADR-RES [6], the outcome was inactive. Further, the Activity entry in the series on Mus musculus [14] is given as “Non-Toxic”. Also, the Time in the series with NCI/ADR-RES [15] stood at 38 days.

`CC(=O)O[C@@H]1[C@H]2[C@H]3[C@H]([C@H](OC(C)=O)[C@H](OC(C)=O)[C@]2(C)[C@H]2[C@H](C)[C@H]4O[C@]45OC(=O)[C@@](C)(O)[C@]5(C)[C@H]12)[C@]1(C)[C@H](C[C@@H]2O[C@@H]2[C@@H]1OC(C)=O)C(=O)[C@@H]3O` showed an IC50 with HeLa [1] of 23 nM. Further, the result in the series with NCI/ADR-RES [6] was Active.

For the compound `CC(=O)O[C@H]1[C@H]2[C@H]([C@@H]3[C@@H](O)[C@@H]4[C@H]([C@H](C)[C@H]5O[C@]56OC(=O)[C@@](C)(O)[C@]46C)[C@@]3(C)[C@H]1OC(C)=O)[C@@H](O)C(=O)[C@H]1C[C@@H]3O[C@@H]3[C@H](OC(C)=O)[C@]21C`, half-maximal inhibition with HeLa [1] (IC50) required 4.2 nM. Further, in the series filed under Sus scrofa [16], the result was Active. In the series on NCI/ADR-RES [6], the result was inactive.

`CC(=O)O[C@H]1[C@H]2[C@H]([C@@H]3[C@@H](OC(=O)C4CC4)[C@@H]4[C@H]([C@H](C)[C@H]5O[C@]56OC(=O)[C@@](C)(O)[C@]46C)[C@@]3(C)[C@H]1OC(C)=O)[C@@H](O)C(=O)[C@H]1C[C@@H]3O[C@@H]3[C@H](OC(C)=O)[C@]21C` registered an IC50 in the series with HeLa [1] of 27.5 nM. For the same compound, the result in the series with HeLa [2], in the series on HeLa [3] and in the series filed under Sus scrofa [4] was Active. Moreover, the MTD in series [5] is less than 10 mg/kg.

For the compound `CC(=O)O[C@H]1C(=O)[C@@]2(C)[C@H]([C@H](OC(=O)c3ccccc3)[C@]3(O)C[C@H](OC(=O)[C@H](O)[C@@H](NC(=O)c4ccccc4)c4ccccc4)C(C)=C1C3(C)C)[C@]1(OC(C)=O)CO[C@@H]1C[C@@H]2O`, the result in the series with NCI/ADR-RES [17] and with NCI/ADR-RES [19] was inactive. Moreover, the result in the series on NCI/ADR-RES [18] was Active.

Values taken from ChEMBL document CHEMBL4138275, “Taccalonolide Microtubule Stabilizers Generated Using Semisynthesis Define the Effects of Mono Acyloxy Moieties at C-7 or C-15 and Disubstitutions at C-7 and C-25” (J Nat Prod, 2018).
